Assay results as given in ChEMBL document CHEMBL4325900, “Antibacterial activity evaluation of synthetic novel pleuromutilin derivatives in vitro and in experimental infection mice” (2019).
Converted amounts (≈) assume the structure as drawn.

Columns and labels:
Enterococcus faecium = test: Antibacterial activity against Enterococcus faecium after 24 hrs by NCCLS method; type: functional
Summary of the method: (§1)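 Broth microdilution in Mueller-Hinton broth. Stocks at 1280 µg/mL in aqueous 10-20% DMSO were diluted to 128 µg/mL, then serially 2-fold diluted giving final concentrations of 64 down to 0.125 µg/mL. Overnight MHB cultures were diluted to 10^6~10^7 CFU/mL, and 100 µL was added per well. Plates ran 24 h at 37°C. MIC was read from OD against an MHB blank, in triplicate.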

Escherichia coli [1] = test: Antibacterial activity against Escherichia coli ATCC 11775 after 24 hrs by NCCLS method; type: functional; conditions: DSM 30083 = JCM 1649 = ATCC 11775, 24 h; summary of the method: as §1
[2] = test system: Staphylococcus epidermidis; test: Antibacterial activity against methicillin-resistant Staphylococcus epidermidis after 24 hrs by NCCLS method; type: functional
Summary of the method: (§2)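 Broth microdilution in Mueller-Hinton broth. Stocks at 1280 µg/mL in aqueous 10-20% DMSO, diluted to 128 µg/mL, then 2-fold serially to final 64 down to 0.125 µg/mL. Overnight MHB cultures diluted to 10^6~10^7 CFU/mL and added 1:1 to compound. Incubated 24 h at 37°C. MIC read from OD against MHB blank. Three parallels per concentration.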

Staphylococcus aureus [3] = test: Antibacterial activity against methicillin-sensitive Staphylococcus aureus after 24 hrs by NCCLS method; type: functional; summary of the method: as §1
[4] = test system: Staphylococcus epidermidis; test: Antibacterial activity against methicillin-sensitive Staphylococcus epidermidis after 24 hrs by NCCLS method; type: functional; summary of the method: as §2
Staphylococcus aureus [5] = test: Antibacterial activity against methicillin-resistant Staphylococcus aureus after 24 hrs by NCCLS method; type: functional; summary of the method: as §2
Pasteurella multocida = test: Antibacterial activity against Pasteurella multocida after 24 hrs by NCCLS method; type: functional; summary of the method: as §1
Enterococcus faecalis = test: Antibacterial activity against Enterococcus faecalis after 24 hrs by NCCLS method; type: functional; summary of the method: as §1
Staphylococcus aureus [6] = test: Antibacterial activity against methicillin-resistant Staphylococcus aureus clinical isolates infected in ip dosed mouse assessed as reduction in bacterial infection administered 1 hr after infection and measured after 7 days; type: functional
Summary of the method: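 Kunming mice, half male and half female, 19-23 g, 10 per group. Infected i.p. with 0.5 mL clinical MRSA isolate suspension (~10^7 CFU/mL). Single i.p. dose 1 h post-infection, five dose levels between 7.0 and 50.0 mg/kg depending on compound. Vehicle was DMSO:Tween-80:water 1:1:8, or water for valnemulin. ED50 by Probit analysis from survival after 7 days; 95% confidence ranges.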

Escherichia coli [7] = test: Potency index, ratio of MIC for Valnemulin hydrochloride to MIC for test compound for antibacterial activity against Escherichia coli ATCC 11775 after 24 hrs by NCCLS method; type: functional, DSM 30083 = JCM 1649 = ATCC 11775
Staphylococcus aureus [8] = test: Antibacterial activity against methicillin-resistant Staphylococcus aureus infected in Kunming mouse assessed as mouse survival at 20 mg/kg, ig qd treated for 3 consecutive days and measured up to 10 days relative to control; type: functional; conditions: po, 240 h
Summary of the method: (§3)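 Female Kunming mice, 22±2 g, made neutropenic with cyclophosphamide i.p., 150 mg/kg 4 days and 100 mg/kg 1 day before infection. Infected i.p. with 0.5 mL suspension of clinical MRSA isolate. Intragastric dosing at 20 or 40 mg/kg/d, starting 1 h post-infection, once daily for 3 consecutive days. Survival monitored.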

Staphylococcus aureus [9] = test: Bactericidal activity against exponential phase of methicillin-resistant Staphylococcus aureus assessed as time required for complete bacterial killing at 8 times MIC by time kill kinetics assay; type: functional
Summary of the method: (§4)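 Exponential-phase S. aureus (4 h at 37°C, 120 rpm) diluted to ~2×10^7 CFU/mL in MHB and mixed 1:1 with MHB containing twice the desired compound concentration. Shaken at 37°C, 120 rpm. Samples at 1, 2, 3 and 4 h washed with PBS, diluted, spot-plated on MH agar, counted after ~18 h at 37°C as log10 CFU/mL. Triplicate, mean±s.d.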

Staphylococcus aureus [10] = test: Bactericidal activity against exponential phase of methicillin-resistant Staphylococcus aureus assessed as time required for complete bacterial killing at 4 times MIC by time kill kinetics assay; type: functional; summary of the method: as §4
Staphylococcus aureus [11] = test: Antibacterial activity against methicillin-resistant Staphylococcus aureus infected in Kunming mouse assessed as mouse survival at 40 mg/kg, ig qd treated for 3 consecutive days and measured at day 6 relative to control; type: functional; conditions: po, 144 h; summary of the method: as §3
Staphylococcus aureus [12] = test: Antibacterial activity against methicillin-resistant Staphylococcus aureus infected in Kunming mouse assessed as mouse survival at 40 mg/kg, ig qd treated for 3 consecutive days and measured during compound treatment relative to control; type: functional; conditions: po; summary of the method: as §3
Staphylococcus aureus [13] = test: Bactericidal activity against exponential phase of methicillin-resistant Staphylococcus aureus after 1 to 4 hrs by time kill kinetics assay; type: functional, organism-based; summary of the method: as §4
Staphylococcus aureus [14] = test: Antibacterial activity against methicillin-resistant Staphylococcus aureus infected in Kunming mouse assessed as mouse survival at 40 mg/kg, ig qd treated for 3 consecutive days and measured at day 5 relative to control; type: functional; conditions: po, 120 h; summary of the method: as §3

SMILES	MIC (Enterococcus faecium)	MIC (Escherichia coli [1])	MIC [2]	MIC (Staphylococcus aureus [3])	MIC [4]	MIC (Staphylococcus aureus [5])	MIC (Pasteurella multocida)	MIC (Enterococcus faecalis)	ED50 (Staphylococcus aureus [6])	Ratio (Escherichia coli [7])	survival at 20 mg/kg (Staphylococcus aureus [8])	Time (Staphylococcus aureus [9])	Time (Staphylococcus aureus [10])	survival at 40 mg/kg (Staphylococcus aureus [11])	survival at 40 mg/kg (Staphylococcus aureus [12])	Activity (Staphylococcus aureus [13])	survival at 40 mg/kg (Staphylococcus aureus [14])
C=C[C@]1(C)C[C@@H](OC(=O)CSc2nc(NC(=O)CNC3CC3)c3cc[nH]c3n2)[C@]2(C)[C@H](C)CC[C@]3(CCC(=O)[C@H]32)[C@@H](C)[C@@H]1O	0.25 µg/mL (≈ 0.401 µM)	> 64 µg/mL	0.25 µg/mL (≈ 0.401 µM)	0.125 µg/mL (≈ 0.2 µM)	0.125 µg/mL (≈ 0.2 µM)	0.25 µg/mL (≈ 0.401 µM)	32 µg/mL (≈ 51.3 µM)	64 µg/mL (≈ 103 µM)	–	–	–	–	–	–	–	–	–
C=C[C@]1(C)C[C@@H](OC(=O)CSc2nc(NC(=O)CN3CCN(c4ccccn4)CC3)c3cc[nH]c3n2)[C@]2(C)[C@H](C)CC[C@]3(CCC(=O)[C@H]32)[C@@H](C)[C@@H]1O	0.25 µg/mL (≈ 0.342 µM)	> 64 µg/mL	0.5 µg/mL (≈ 0.685 µM)	1 µg/mL (≈ 1.37 µM)	0.5 µg/mL (≈ 0.685 µM)	0.5 µg/mL (≈ 0.685 µM)	> 64 µg/mL	64 µg/mL (≈ 87.7 µM)	–	–	–	–	–	–	–	–	–
C=C[C@]1(C)C[C@@H](OC(=O)CSc2nc(NC(=O)CNC3CCCCC3)c3cc[nH]c3n2)[C@]2(C)[C@H](C)CC[C@]3(CCC(=O)[C@H]32)[C@@H](C)[C@@H]1O	0.5 µg/mL (≈ 0.751 µM)	> 64 µg/mL	0.5 µg/mL (≈ 0.751 µM)	0.5 µg/mL (≈ 0.751 µM)	0.5 µg/mL (≈ 0.751 µM)	1 µg/mL (≈ 1.5 µM)	64 µg/mL (≈ 96.1 µM)	64 µg/mL (≈ 96.1 µM)	–	–	–	–	–	–	–	–	–
C=C[C@]1(C)C[C@@H](OC(=O)CSc2nc(NC(=O)CN3CCC(N(C)C)CC3)c3cc[nH]c3n2)[C@]2(C)[C@H](C)CC[C@]3(CCC(=O)[C@H]32)[C@@H](C)[C@@H]1O	1 µg/mL (≈ 1.44 µM)	> 64 µg/mL	0.5 µg/mL (≈ 0.719 µM)	0.5 µg/mL (≈ 0.719 µM)	0.5 µg/mL (≈ 0.719 µM)	1 µg/mL (≈ 1.44 µM)	64 µg/mL (≈ 92.1 µM)	64 µg/mL (≈ 92.1 µM)	–	–	–	–	–	–	–	–	–
C=C[C@]1(C)C[C@@H](OC(=O)CSc2nc(NC(=O)CN(CC)CC)c3cc[nH]c3n2)[C@]2(C)[C@H](C)CC[C@]3(CCC(=O)[C@H]32)[C@@H](C)[C@@H]1O	0.125 µg/mL (≈ 0.195 µM)	16 µg/mL (≈ 25 µM)	0.125 µg/mL (≈ 0.195 µM)	0.0625 µg/mL (≈ 0.0977 µM)	0.0625 µg/mL (≈ 0.0977 µM)	0.0625 µg/mL (≈ 0.0977 µM)	64 µg/mL (≈ 100 µM)	32 µg/mL (≈ 50 µM)	27.7 mg/kg	2	–	–	–	–	–	–	–
C=C[C@]1(C)C[C@@H](OC(=O)CSc2nc(NC(=O)CN3CCCC3)c3cc[nH]c3n2)[C@]2(C)[C@H](C)CC[C@]3(CCC(=O)[C@H]32)[C@@H](C)[C@@H]1O	0.0625 µg/mL (≈ 0.098 µM)	32 µg/mL (≈ 50.2 µM)	0.0625 µg/mL (≈ 0.098 µM)	0.0625 µg/mL (≈ 0.098 µM)	0.0625 µg/mL (≈ 0.098 µM)	0.0625 µg/mL (≈ 0.098 µM)	16 µg/mL (≈ 25.1 µM)	64 µg/mL (≈ 100 µM)	16 mg/kg	–	30%	2 h	4 h	80%	> 90%	Dose-dependent effect	70%
C=C[C@]1(C)C[C@@H](OC(=O)CSc2nc(NC(=O)CN3CCC(c4ccccc4)CC3)c3cc[nH]c3n2)[C@]2(C)[C@H](C)CC[C@]3(CCC(=O)[C@H]32)[C@@H](C)[C@@H]1O	–	–	0.25 µg/mL (≈ 0.343 µM)	0.25 µg/mL (≈ 0.343 µM)	0.25 µg/mL (≈ 0.343 µM)	0.25 µg/mL (≈ 0.343 µM)	–	–	–	–	–	–	–	–	–	–	–
C=C[C@]1(C)C[C@@H](OC(=O)CSc2nc(NC(=O)CN3CCC(O)CC3)c3cc[nH]c3n2)[C@]2(C)[C@H](C)CC[C@]3(CCC(=O)[C@H]32)[C@@H](C)[C@@H]1O	–	–	1 µg/mL (≈ 1.5 µM)	–	1 µg/mL (≈ 1.5 µM)	2 µg/mL (≈ 2.99 µM)	–	–	–	–	–	–	–	–	–	–	–
C=C[C@]1(C)C[C@@H](OC(=O)CSc2nc(NC(=O)CN3CCC(N4CCCCC4)CC3)c3cc[nH]c3n2)[C@]2(C)[C@H](C)CC[C@]3(CCC(=O)[C@H]32)[C@@H](C)[C@@H]1O	0.0625 µg/mL (≈ 0.085 µM)	64 µg/mL (≈ 87.1 µM)	0.5 µg/mL (≈ 0.68 µM)	0.5 µg/mL (≈ 0.68 µM)	0.25 µg/mL (≈ 0.34 µM)	0.5 µg/mL (≈ 0.68 µM)	64 µg/mL (≈ 87.1 µM)	64 µg/mL (≈ 87.1 µM)	–	–	–	–	–	–	–	–	–
